We go through nine molecules from ChEMBL document CHEMBL2163241, “Human neutrophil elastase phosphonic inhibitors with improved potency of action” (J Med Chem, 2012).

The species named for series [1] is Homo sapiens. Description: Selectivity ratio of Kinact/Ki ratio for human leukocyte elastase to Kinact/Ki ratio for chymotrypsin.
A short description of series [2]: Inhibition of chymotrypsin at 25 uM assessed as Kinact/Ki ratio incubated for 15 mins by spectrofluorometry.
Series [3] addresses Pancreatic elastase (Sus scrofa) (UniProt P08419+P00772). Put plainly: Inhibition of porcine pancreatic elastase at 25 uM assessed as Kinact/Ki ratio incubated for 15 mins by spectrofluorometry. In kind it is protein assay.
The target of series [4] is T1, Neutrophil elastase (Homo sapiens) (UniProt P08246).
T1 sequence (whole entry): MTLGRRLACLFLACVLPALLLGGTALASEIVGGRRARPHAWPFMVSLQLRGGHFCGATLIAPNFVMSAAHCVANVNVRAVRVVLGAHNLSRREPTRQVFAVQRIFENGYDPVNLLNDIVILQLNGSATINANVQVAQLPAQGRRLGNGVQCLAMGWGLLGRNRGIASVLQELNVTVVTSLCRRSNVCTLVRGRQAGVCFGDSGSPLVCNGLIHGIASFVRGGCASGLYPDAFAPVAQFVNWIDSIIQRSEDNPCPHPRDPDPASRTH
Description: Inhibition of human leukocyte elastase at 25 uM assessed as Kinact/Ki ratio incubated for 15 mins by spectrofluorometry.

The nature of series [5]: Inhibition of trypsin at 25 uM assessed as Kinact/Ki ratio incubated for 15 mins by spectrofluorometry.
The species named for series [6] is Homo sapiens. Description: Selectivity ratio of Kinact/Ki ratio for chymotrypsin to Kinact/Ki ratio for human leukocyte elastase.
The target in series [7] is T1, Neutrophil elastase (Homo sapiens). Put plainly: Irreversible inhibition of human leukocyte elastase assessed as recovery of enzyme activity using MeOSuc-AAPV-AFC substrate at 200 uM treated for 15 mins followed by dialysis measured up to 50 days by fluorescence assay. The arrangement: scale not given: the % may be the effect or the level left.
The nature of series [8]: Selectivity ratio of Kinact/Ki ratio for porcine pancreatic elastase to Kinact/Ki ratio for human leukocyte elastase.
Series [9] is described as follows: Half life in 80% human plasma at […] incubated at 37 degC by HPLC. The series is classed as ADME, cell-free. The procedure, abridged: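 DMSO stock (50 mM) added to freshly isolated pooled healthy-donor human plasma diluted to 80% with PBS pH 7.4, final 3 mg/mL or 0.1 mg/mL; incubated 37 °C; compound remaining monitored by HPLC over time to give half-life.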

Series [10] is described as follows: Solubility in 80% human plasma at […] incubated at 37 degC by HPLC. The series is classed as ADME, cell-free.
Series [11] can be described thus: Solubility in pH 7.4 PBS buffer at […] incubated at 37 degC by HPLC. In kind it is physicochemical.
The nature of series [12]: Half life in pH 7.4 PBS buffer at […] incubated at 37 degC by HPLC. In kind it is physicochemical.
A short description of series [13]: Drug degradation in pH 7.4 PBS buffer assessed as compound hydrolysis at […] measured after 48 hrs at 37 degC by HPLC. The following applies: read-out: Drug degradation. The series is classed as physicochemical.
Series [14] can be described thus: Chemical stability in pH 7.4 PBS buffer assessed as compound remaining at […] measured after 6 days at 37 degC by HPLC. In kind it is physicochemical. The note with it: read-out: Stability.

Turning to `COC(=O)c1cccc(OP(=O)(Oc2cccc(C(=O)OC)c2)C(CC(C)C)NC(=O)[C@@H]2CCCN2C(=O)[C@@H](NC(=O)OC(C)(C)C)C(C)C)c1` (stereo not given in full), the Ratio in the series listed under Homo sapiens [1] is greater than 1.3; in [2], 166000 M⁻¹ s⁻¹; in [3], 76900 M⁻¹ s⁻¹; in [4], 122000 M⁻¹ s⁻¹; in series [5] it was 2800 M⁻¹ s⁻¹.
As for `CSc1ccc(OP(=O)(Oc2ccc(SC)cc2)[C@@H](NC(=O)[C@@H]2CCCN2C(=O)[C@@H](NC(=O)COc2ccc(OCC(=O)O)cc2)C(C)C)C(C)C)cc1`, the Ratio is 365 in the series listed under Homo sapiens [6]; 6450 M⁻¹ s⁻¹ in series [2]; 39200 M⁻¹ s⁻¹ in series [3]; 60 in series [8]; 2.35e+06 M⁻¹ s⁻¹ in series [4]; less than 50 M⁻¹ s⁻¹ in series [5]. Moreover, the Activity in series [7] was found to be 15%.
On to `CSc1ccc(OP(=O)(Oc2ccc(SC)cc2)[C@@H](NC(=O)[C@@H]2CCCN2C(=O)[C@@H](NC(=O)Cn2ccc(=O)n(CC(=O)O)c2=O)C(C)C)C(C)C)cc1`, for which the Ratio in the series listed under Homo sapiens [6] came out at 27; in [2], 40200 M⁻¹ s⁻¹; in series [3], 309000 M⁻¹ s⁻¹; in series [8], 3.5; in series [4], 1.08e+06 M⁻¹ s⁻¹; in [5], 235 M⁻¹ s⁻¹.
For orientation: half-life means the time in which the quantity being followed falls by half. A word on the solubility: it is the concentration that dissolves in the medium under given conditions. For the molecule `CSc1ccc(OP(=O)(Oc2ccc(SC)cc2)C(NC(=O)[C@@H]2CCCN2C(=O)[C@@H](NC(=O)Cn2ccc(=O)n(CC(=O)O)c2=O)C(C)C)C(C)C)cc1` (mixture of isomers), the Ratio in series [2] stood at 28300 M⁻¹ s⁻¹; in [3], 140000 M⁻¹ s⁻¹; in series [4] it was 460000 M⁻¹ s⁻¹; in series [5], 130 M⁻¹ s⁻¹. Besides, the half-life in series [9] is 4.55 h; in series [12], 100 h. The solubility in series [10] and in series [11] was 6.22 mM throughout.
For `CSc1ccc(OP(=O)(Oc2ccc(SC)cc2)C(NC(=O)[C@@H]2CCCN2C(=O)[C@@H](NC(=O)Cn2cc(C)c(=O)n(CC(=O)O)c2=O)C(C)C)C(C)C)cc1` (mixture of isomers), the Ratio in the series filed under Homo sapiens [6] came out at 42; in [2], 22900 M⁻¹ s⁻¹; in series [3] it was 118000 M⁻¹ s⁻¹; in series [8], 8.2; in series [4], 965000 M⁻¹ s⁻¹; in [5], 140 M⁻¹ s⁻¹. The half-life in series [9] was 3.95 h; in [12], 100 h. For the same molecule, the solubility in series [10] and in series [11] was 6.11 mM in each case.
On to `CSc1ccc(OP(=O)(Oc2ccc(SC)cc2)C(NC(=O)[C@@H]2CCCN2C(=O)[C@@H](NC(=O)OC(C)(C)C)C(C)C)C(C)C)cc1` (mixture of isomers), for which the Ratio in series [2] was 900 M⁻¹ s⁻¹; in series [3] it was 14000 M⁻¹ s⁻¹; in series [8], 15; in series [4], 217000 M⁻¹ s⁻¹; in series [5] it was less than 50 M⁻¹ s⁻¹. For the same molecule, the half-life is 6.2 h in series [9] and 28 h in series [12]. Also, the solubility in [10] and in series [11] was 0.36 mM in each case.
Regarding `CSc1ccc(OP(=O)(Oc2ccc(SC)cc2)C(NC(=O)[C@@H]2CCCN2C(=O)[C@@H](NC(=O)COc2ccc(OCC(=O)O)cc2)C(C)C)C(C)C)cc1` (mixture of isomers), the Ratio in the series filed under Homo sapiens [6] is 245; in series [2], 4000 M⁻¹ s⁻¹; in [3] it was 19100 M⁻¹ s⁻¹; in series [8], 50.8; in series [4], 970000 M⁻¹ s⁻¹; in series [5], less than 50 M⁻¹ s⁻¹. The degraded at 48 h in [13] was found to be 16%. For the same molecule, the half-life in series [9] was 8 h; in [12] it was 150 h. The remaining at 144 h in series [14] is greater than 50%. In addition, the solubility in series [10] and in series [11] was 6.23 mM throughout.
For the molecule `COc1ccc(C(=O)N[C@H](C(=O)N2CCC[C@H]2C(=O)NC(C(C)C)P(=O)(Oc2ccc(SC)cc2)Oc2ccc(SC)cc2)C(C)C)cc1` (mixture of isomers), the Ratio is less than 50 M⁻¹ s⁻¹ in series [2], 4700 M⁻¹ s⁻¹ in series [3], 304000 M⁻¹ s⁻¹ in [4] and less than 50 M⁻¹ s⁻¹ in [5]. Also, the half-life is 3.8 h in [9] and 26 h in [12]. For the same molecule, the solubility in series [10] and in [11] was 0.17 mM throughout.
Consider `CC(C)C(NC(=O)[C@@H]1CCCN1C(=O)[C@@H](NC(=O)OC(C)(C)C)C(C)C)P(=O)(Oc1ccccc1)Oc1ccccc1` (mixture of isomers), for which the Ratio in series [2] was less than 50 M⁻¹ s⁻¹; in series [3], 22800 M⁻¹ s⁻¹; in series [8], 2; in series [4], 46100 M⁻¹ s⁻¹; in series [5], less than 50 M⁻¹ s⁻¹.
